Test results from ChEMBL document CHEMBL1145446, “Phosphonated carbocyclic 2'-oxa-3'-azanucleosides as new antiretroviral agents” (J Med Chem, 2007).
≈ marks a conversion by molar mass, not a printed value. Calls of active or inactive are those of the source. The rule behind the calls is not given here.

Key:
[1] = system: Human T-cell leukemia virus type I; experiment: Antiviral activity against HTLV1 in human PBMC; type: functional
In short: (§1)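 Fresh human PBMC cultures were given compound at 100, 25, 5 or 1 µM immediately before exposure to HTLV-1. Infection was read out as Tax/Rex viral mRNA expression by liquid hybridization assay 3 weeks after virus exposure.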

[2] = system: Human T-cell leukemia virus type I; experiment: Antiviral activity against HTLV1 in human PBMC at 100 uM; type: functional, organism-based; in short: as §1
PBMC = experiment: Cytotoxicity against PBMC after 1 week by trypan blue exclusion test; type: cell-based; conditions: human, 168 h
In short: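 Freshly separated PBMCs were cultured short-term with compound and interleukin 2, without other stimuli. Cell growth and death were assessed on day 7, and cytotoxicity was expressed as CC20.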

[3] = system: Human T-cell leukemia virus type I; experiment: Antiviral activity against HTLV1 in human PBMC at 1 uM; type: functional, organism-based; in short: as §1
[4] = system: Human T-cell leukemia virus type I; experiment: Antiviral activity against HTLV1 in human PBMC at 5 uM; type: functional, organism-based; in short: as §1
[5] = system: Human T-cell leukemia virus type I; experiment: Antiviral activity against HTLV1 in human PBMC at 25 uM; type: functional, organism-based; in short: as §1
[6] = system: Human T-cell leukemia virus type I; experiment: Inhibition of HTLV1 reverse transcriptase
In short: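 Cell-free assay of HTLV-1 reverse transcriptase, with compounds activated by incubation with human PBMC crude extract. Reverse transcription was read out by RT-PCR using a 20-cycle amplification program.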

SMILES | MIC [6] [nM] | MPC [1] [µM] | Activity [2] | CC20 (PBMC) [µM] | GI25 (PBMC) [µM] | Activity [3] | Activity [4] | Activity [5]
CCOP(=O)(CC1CC(n2cc(C)c(=O)[nH]c2=O)ON1C)OCC (stereo not given) |  | 1 | Active | > 2048 | 817 | Active | Active | Active
CCOP(=O)(CC1CC(n2cc(F)c(=O)[nH]c2=O)ON1C)OCC (stereo not given) |  | 1 | Active | > 2048 | 119 | Active | Active | Active
Cc1cn([C@H]2C[C@H](N=[N+]=[N-])[C@@H](CO)O2)c(=O)[nH]c1=O [ZIDOVUDINE] | 4 (≈ 1.07 ng/mL) | 1 | Active | 1153 | 15 | Active | Active | Active

Now from value to molecule, other results behind:

MIC [6] [nM] | SMILES | MPC [1] [µM] | Activity [2] | CC20 (PBMC) [µM] | GI25 (PBMC) [µM] | Activity [3] | Activity [4] | Activity [5]
8 (≈ 3.41 ng/mL) | CCOP(=O)(CC1CC(n2cc(Br)c(=O)[nH]c2=O)ON1C)OCC (racemic) | >100 |  | > 2048 | 215 |  |  | 
> 10000 | CCOP(=O)(CC1CC(n2cnc3c(N)ncnc32)ON1C)OCC (racemic) | >100 |  | > 2048 | 121 |  |  | 
